Blank lines part the entries; values can stand above or below the compound they belong to.
Tests used:
KB [1] = experiment: Cytotoxicity against human KB cells after 72 hrs by MTS assay; type: functional, cell-based
[2] = Inhibition of sheep brain tubulin polymerization at 2x10'-5 M after 5 mins; design: species or system Ovis aries
Summary of the method: (§1)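 Sheep brain microtubule proteins were purified by two assembly/disassembly cycles (37 °C/0 °C) in 100 mM MES pH 6.6, 1 mM EGTA, 0.5 mM MgCl2. Polymerization rate was followed by turbidity at 350 nm, with deoxypodophyllotoxin as reference. Compounds were tested at ~2×10^-5 M for % inhibition, with IC50 determined for selected compounds.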

KB [3] = experiment: Induction of cell cycle arrest in human KB cells assessed as accumulation at G0/G1phase at 50 nM after 24 hrs by propidium iodide staining-based flow cytometry (reference value: 72.9%); type: functional
HL-60 [4] = experiment: Induction of apoptosis in human HL60 cells assessed as late apoptosis cells at 50 nM after 48 hrs by annexin-V-PE/7-AAD staining (reference value: 0.1%); type: functional
KB [5] = experiment: Induction of cell cycle arrest in human KB cells assessed as accumulation at G2/M phase at 50 nM after 48 hrs by propidium iodide staining-based flow cytometry (reference value: 13.8%); type: functional
PC-3 = experiment: Cytotoxicity against human PC3 cells after 72 hrs by MTS assay; type: functional, cell-based; conditions: PC-3, 72 h
SK-OV-3 = experiment: Cytotoxicity against human SKOV3 cells after 72 hrs by MTS assay; type: functional, cell-based; conditions: SK-OV-3, 72 h
[6] = Cytotoxicity against human MCF7/R cells after 72 hrs by MTS assay; type: functional, cell-based; conditions: MCF7R
KB [7] = experiment: Induction of cell cycle arrest in human KB cells assessed as accumulation at subG1 phase at 50 nM after 24 hrs by propidium iodide staining-based flow cytometry (reference value: 0.7%); type: functional
HL-60 [8] = experiment: Induction of apoptosis in human HL60 cells assessed as viable cells at 50 nM after 48 hrs by annexin-V-PE/7-AAD staining (reference value: 97.4%); type: functional; conditions: HL-60, 48 h, read-out: Activity
HCT-15 = experiment: Cytotoxicity against human HCT15 cells after 72 hrs by MTS assay; type: functional, cell-based; conditions: HCT-15, 72 h
HCT-116 = experiment: Cytotoxicity against human HCT116 cells after 72 hrs by MTS assay; type: functional, cell-based; conditions: HCT-116, 72 h
OVCAR-8 = experiment: Cytotoxicity against human OVCAR8 cells after 72 hrs by MTS assay; type: functional, cell-based; conditions: OVCAR-8, 72 h
KB [9] = experiment: Induction of cell cycle arrest in human KB cells assessed as accumulation at S phase at 50 nM after 48 hrs by propidium iodide staining-based flow cytometry (reference value: 18.4%); type: functional
KB [10] = experiment: Induction of cell cycle arrest in human KB cells assessed as accumulation at subG1 phase at 50 nM after 48 hrs by propidium iodide staining-based flow cytometry (reference value: 1.2%); type: functional
KB [11] = experiment: Induction of cell cycle arrest in human KB cells assessed as accumulation at G2/M phase at 50 nM after 24 hrs by propidium iodide staining-based flow cytometry (reference value: 19.6%); type: functional
Ovis aries = species: Ovis aries; experiment: Inhibition of sheep brain tubulin polymerization after 5 mins; summary of the method: as §1
[12] = Cytotoxicity against human HL60R cells after 72 hrs by MTS assay; type: functional, cell-based; conditions: HL-60, 72 h
K562 = experiment: Cytotoxicity against human K562 cells after 72 hrs by MTS assay; type: functional, cell-based; conditions: K562, 72 h
HL-60 [13] = experiment: Induction of apoptosis in human HL60 cells assessed as early apoptosis cells at 50 nM after24 hrs by annexin-V-PE/7-AAD staining (reference value: 2.6%); type: functional
KB [14] = experiment: Induction of cell cycle arrest in human KB cells assessed as accumulation at S phase at 50 nM after 24 hrs by propidium iodide staining-based flow cytometry (reference value: 6.9%); type: functional
A549 = experiment: Cytotoxicity against human A549 cells after 72 hrs by MTS assay; type: functional, cell-based; conditions: A549, 72 h
HL-60 [15] = experiment: Cytotoxicity against human HL60 cells after 72 hrs by MTS assay; type: functional, cell-based; conditions: HL-60, 72 h
HepG2 = experiment: Cytotoxicity against human HepG2 cells after 72 hrs by MTS assay; type: functional, cell-based; conditions: HepG2, 72 h
KB [16] = experiment: Induction of cell cycle arrest in human KB cells assessed as accumulation at G0/G1phase at 50 nM after 48 hrs by propidium iodide staining-based flow cytometry (reference value: 66.6%); type: functional
HL-60 [17] = experiment: Induction of apoptosis in human HL60 cells assessed as late apoptosis cells at 50 nM after24 hrs by annexin-V-PE/7-AAD staining (reference value: 0.2%); type: functional
HL-60 [18] = experiment: Induction of apoptosis in human HL60 cells assessed as viable cells at 50 nM after24 hrs by annexin-V-PE/7-AAD staining (reference value: 97.2%); type: functional; conditions: read-out: Activity
HL-60 [19] = experiment: Induction of apoptosis in human HL60 cells assessed as induction of caspase 3/7 activation at 100 nM relative to control; type: functional
Summary of the method: (§2)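 HL60 cells (20,000/well) were treated 24 and 48 h with compounds in DMSO. Vehicle and doxorubicine served as controls. Fluorescence (ex 360/em 465 nm) was followed over 3 h.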

MIA PaCa-2 = experiment: Cytotoxicity against human MIAPaCa2 cells after 72 hrs by MTS assay; type: functional, cell-based; conditions: MIA PaCa-2, 72 h
SF-268 = experiment: Cytotoxicity against human SF268 cells after 72 hrs by MTS assay; type: functional, cell-based; conditions: SF-268, 72 h
HT-29 = experiment: Cytotoxicity against human HT-29 cells after 72 hrs by MTS assay; type: functional, cell-based; conditions: HT-29, 72 h
KB [20] = experiment: Cytotoxicity against human KB cells at 10^-6 M after 72 hrs by MTS assay; type: functional
Summary of the method: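 KB cells in D-MEM with 10% FCS were seeded at 600 cells/well and dosed 24 h later with flavone at 10^-6 M in DMSO. Controls received DMSO at 1% final. After 72 h, MTS was added for 3 h at 37 °C and A490 read in triplicate. Growth inhibition (%) = (1 − OD treated/OD control)×100.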

HL-60 [21] = experiment: Induction of apoptosis in human HL60 cells assessed as induction of caspase 3/7 activation at 100 uM relative to control; type: functional; summary of the method: as §2
KB [22] = experiment: Induction of cell cycle arrest in human KB cells assessed as accumulation at subG1 phase at 20 nM after 48 hrs by propidium iodide staining-based flow cytometry (reference value: 1.2%); type: functional
KB [23] = experiment: Induction of cell cycle arrest in human KB cells assessed as accumulation at G2/M phase at 20 nM after 24 hrs by propidium iodide staining-based flow cytometry (reference value: 19.6%); type: functional
KB [24] = experiment: Induction of cell cycle arrest in human KB cells assessed as accumulation at subG1 phase at 20 nM after 24 hrs by propidium iodide staining-based flow cytometry (reference value: 0.7%); type: functional
KB [25] = experiment: Induction of cell cycle arrest in human KB cells assessed as accumulation at S phase at 20 nM after 48 hrs by propidium iodide staining-based flow cytometry (reference value: 18.4%); type: functional
KB [26] = experiment: Induction of cell cycle arrest in human KB cells assessed as accumulation at G2/M phase at 20 nM after 48 hrs by propidium iodide staining-based flow cytometry (reference value: 13.8%); type: functional
KB [27] = experiment: Induction of cell cycle arrest in human KB cells assessed as accumulation at S phase at 20 nM after 24 hrs by propidium iodide staining-based flow cytometry (reference value: 6.9%); type: functional
KB [28] = experiment: Induction of cell cycle arrest in human KB cells assessed as accumulation at G0/G1phase at 20 nM after 24 hrs by propidium iodide staining-based flow cytometry (reference value: 72.9%); type: functional
KB [29] = experiment: Induction of cell cycle arrest in human KB cells assessed as accumulation at G0/G1phase at 20 nM after 48 hrs by propidium iodide staining-based flow cytometry (reference value: 66.6%); type: functional

IC50 [2]: 85000 nM
SMILES: COc1ccc(-c2oc3c(OC)c(O)c(OC)c(O)c3c(=O)c2OC)cc1N
IC50 (KB [1]): 6200 nM

inhibition (Ovis aries): 3%
IC50 [2]: 8900 nM
SMILES: COc1ccc(-c2oc3c(OC)c(OC)c(OC)c(O)c3c(=O)c2OC)cc1O
Activity (KB [3]): 21.3%
Activity (HL-60 [4]): 7.2%
Activity (KB [5]): 11.8%
IC50 (PC-3): > 1000 nM
IC50 (SK-OV-3): 22 nM
IC50 [6]: 17 nM
Activity (KB [7]): 14.9%
viability at 0.05 µM (HL-60 [8]): 30.8%
IC50 (HCT-15): 14 nM
IC50 (HCT-116): 23 nM
IC50 (OVCAR-8): 40 nM
Activity (KB [9]): 38.6%
Activity (KB [10]): 22.2%
Activity (KB [11]): 45.3%
IC50 [12]: 5 nM
IC50 (K562): 7 nM
Activity (HL-60 [13]): 26.7%
Activity (KB [14]): 18.5%
IC50 (A549): 58 nM
IC50 (HL-60 [15]): 36 nM
IC50 (HepG2): 174 nM
Activity (KB [16]): 27.4%
Activity (HL-60 [17]): 0.8%
viability at 0.05 µM (HL-60 [18]): 72.4%
fold change (FC) (HL-60 [19]): 5.7
IC50 (MIA PaCa-2): 12 nM
IC50 (SF-268): 186 nM
IC50 (HT-29): 3140 nM
Activity (KB [20]): 96%

IC50 [2]: 24000 nM
SMILES: COc1ccc(-c2oc3c(OC)c(OC)c(OC)c(N)c3c(=O)c2OC)cc1N
fold change (FC) (HL-60 [21]): 3.6
IC50 (KB [1]): 128 nM
Activity (KB [20]): 78%

SMILES: COc1c(I)cc(-c2oc3c(OC)c(OC)c(OC)c(O)c3c(=O)c2OC)cc1I
Activity (KB [20]): <=13%

SMILES: COc1ccc(-c2oc3c(OC)c(OC)c(OC)c(O)c3c(=O)c2OC)cc1-c1cc(-c2oc3c(OC)c(OC)c(OC)c(O)c3c(=O)c2OC)ccc1OC
Activity (KB [20]): <=13%

SMILES: COc1ccc(-c2oc3c(OC)c(OC)c(OC)c(O)c3c(=O)c2OC)cc1C#N
Activity (KB [20]): <=13%

SMILES: COc1ccc(-c2oc3c(OC)c(OC)c(OC)c(O)c3c(=O)c2OC)cc1I
Activity (KB [20]): <=13%

SMILES: COc1ccc(-c2oc3c(O)c(OC)c(OC)c(O)c3c(=O)c2OC)cc1N
IC50 (KB [1]): > 10000 nM
Activity (KB [20]): 34%

SMILES: COc1ccc(/C=C\c2cc(OC)c(OC)c(OC)c2)cc1O [COMBRETASTATIN A4]
Activity (KB [22]): 43.5%
Activity (KB [23]): 50.1%
Activity (KB [24]): 13.8%
Activity (KB [25]): 44%
Activity (KB [26]): 0.8%
Activity (KB [27]): 26.7%
Activity (KB [28]): 9.5%
Activity (KB [29]): 27.4%

SMILES: COc1c(OC)c(O)c2c(=O)c(OC)c(-c3ccc(O)cc3)oc2c1OC [CALYCOPTERIN]
Activity (KB [20]): 0%

inhibition (Ovis aries): 2%
SMILES: COc1ccc(-c2oc3c(OC)c(OC)c(OC)c(O)c3c(=O)c2OC)cc1 [5-HYDROXYAURANETIN]
fold change (FC) (HL-60 [21]): 4.5
IC50 (KB [1]): 720 nM
Activity (KB [20]): 73%
